Test results published in ChEMBL document CHEMBL3739286, “Betulinic acid derived hydroxamates and betulin derived carbamates are interesting scaffolds for the synthesis of novel cytotoxic compounds” (Eur J Med Chem, 2015).
pEC50: −log10 of the molar value.

Experiments:
[1] = test system: A549; experiment: Cytotoxicity against human A549 cells after 96 hrs by SRB assay; type: functional, cell-based; settings: Homo sapiens, A549, 96 h; read-out: EC50
Outline: (§1)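 Photometric sulforhodamine B read-out of antiproliferative effect after 96 h of continuous treatment; EC₅₀ values in µM, averaged from three independent experiments each run in triplicate; the assay cut-off is EC₅₀ > 30 µM. Human tumour lines are tested alongside nonmalignant mouse NIH 3T3 fibroblasts.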

[2] = Cytotoxicity against mouse NIH/3T3 cells after 96 hrs by SRB assay; type: cell-based, NIH3T3; settings: Mus musculus, NIH3T3, 96 h; read-out: EC50; outline: as §1
[3] = Cytotoxicity against human 518A2 cells after 96 hrs by SRB assay; type: functional, cell-based; settings: Homo sapiens, 518A2, 96 h; read-out: EC50; outline: as §1
[4] = test system: HT-29; experiment: Cytotoxicity against human HT-29 cells after 96 hrs by SRB assay; type: functional, cell-based; settings: HT-29, 96 h; outline: as §1
[5] = test system: A2780; experiment: Cytotoxicity against human A2780 cells after 96 hrs by SRB assay; type: functional, cell-based; settings: Homo sapiens, A2780, 96 h; read-out: EC50; outline: as §1
[6] = test system: HeLa; experiment: Cytotoxicity against human HeLa cells after 96 hrs by SRB assay; type: functional, cell-based; outline: as §1
[7] = test system: MCF7; experiment: Cytotoxicity against human MCF7 cells after 96 hrs by SRB assay; type: functional, cell-based; settings: Homo sapiens, MCF7, 96 h; read-out: EC50; outline: as §1

Row | SMILES | pEC50 [1] | pEC50 [2] | pEC50 [3] | pEC50 [4] | pEC50 [5] | pEC50 [6] | pEC50 [7]
1 | C=C(C)[C@@H]1CC[C@]2(COC(=O)NCCCC)CC[C@]3(C)[C@H](CC[C@@H]4[C@@]5(C)CCC(=O)C(C)(C)[C@@H]5CC[C@]43C)[C@@H]12 | < 4.52 | < 4.52 | < 4.52 | < 4.52 | < 4.52 | < 4.52 | < 4.52
2 | C=C(C)[C@@H]1CC[C@]2(C(N)=O)CC[C@]3(C)[C@H](CC[C@@H]4[C@@]5(C)CC[C@H](O)C(C)(C)[C@@H]5CC[C@]43C)[C@@H]12 | 5.09 | 4.97 | 5.00 | 4.99 | 4.80 | 4.95 | 4.97
3 | C=C(C)[C@@H]1CC[C@]2(C(=O)NCc3ccccc3)CC[C@]3(C)[C@H](CC[C@@H]4[C@@]5(C)CC[C@H](OC(C)=O)C(C)(C)[C@@H]5CC[C@]43C)[C@@H]12 | 4.99 | < 4.52 | 5.21 | < 4.52 | 5.21 | 4.77 | < 4.52
4 | C=C(C)[C@@H]1CC[C@]2(COC(=O)NCCC)CC[C@]3(C)[C@H](CC[C@@H]4[C@@]5(C)CCC(=O)C(C)(C)[C@@H]5CC[C@]43C)[C@@H]12 | < 4.52 | < 4.52 | < 4.52 | < 4.52 | < 4.52 | < 4.52 | < 4.52
5 | C=C(C)[C@@H]1CC[C@]2(COC(=O)NCCCCCC)CC[C@]3(C)[C@H](CC[C@@H]4[C@@]5(C)CCC(=O)C(C)(C)[C@@H]5CC[C@]43C)[C@@H]12 | < 4.52 | < 4.52 | < 4.52 | < 4.52 | < 4.52 | < 4.52 | < 4.52
